For 7 compounds, inhibition in vivo and Activity results are on record in ChEMBL document CHEMBL3272012, “5-(Tetradecyloxy)-2-furancarboxylic acid and related hypolipidemic fatty acid-like alkyloxyarylcarboxylic acids” (J Med Chem, 1977).

The test system of data set [1] is Rattus norvegicus. Briefly: Hypolipidemic activity in Wistar rat assessed as reduction in plasma cholesterol level at 417 umol/kg/day administered through diet for 4 days. The class given is functional. To be noted: 96 h. In short, it runs like this:
(§1)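 Young male Wistar rats, 170-190 g initial weight, groups of six, given compound mixed thoroughly into Purina Lab Chow ad libitum for 4 or 10 days as stated. Daily dose calculated from food consumption and body weight. Bled by cardiac puncture at end of treatment; plasma cholesterol measured by automated procedure. Expressed as percent reduction versus simultaneous untreated control group; Student's t test.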

The test system of data set [2] is Rattus norvegicus. Briefly: Hypolipidemic activity in Wistar rat assessed as reduction in plasma triglyceride level at 417 umol/kg/day administered through diet for 4 days. The class given is functional. To be noted: 96 h.
Data set [3] relates to Rattus norvegicus. Briefly: Increase in liver weight in Wistar rat at 417 umol/kg/day administered through diet for 4 days. The class given is ADME, organism-based. The following applies: in vivo, po, 96 h.
The test system of data set [4] is Rattus norvegicus. Briefly: Hypolipidemic activity in Wistar rat assessed as reduction in plasma cholesterol level at 291 umol/kg/day administered through diet for 4 days. The class given is functional. The following applies: 96 h. A digest of the protocol: (§2)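 Young male Wistar rats, 170-190 g at start, in groups of six, given compound mixed into Purina Lab Chow ad libitum for 4 or 10 days as stated. Daily dose was calculated from food consumption and body weight. Plasma was taken by cardiac puncture at the end and cholesterol measured by automated procedure. Results are % reduction versus a concurrent untreated control group, with Student's t test.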

In data set [5] the test system is Rattus norvegicus. The experiment in a line: Increase in liver weight in Wistar rat at 291 umol/kg/day administered through diet for 4 days. The class given is ADME, organism-based. The following applies: in vivo, po, 96 h.
Data set [6] concerns Rattus norvegicus. The experiment in a line: Hypolipidemic activity in Wistar rat assessed as reduction in plasma triglyceride level at 291 umol/kg/day administered through diet for 4 days. The class given is functional. The following applies: 96 h. A digest of the protocol: (§3)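 Young male Wistar rats, 170-190 g initial weight, six per group, fed drug mixed thoroughly into Purina Lab Chow ad libitum for the stated days; daily dose calculated from food consumption and body weight. Bled by cardiac puncture at end; plasma cholesterol and triglycerides by automated procedures, expressed as percent reduction versus simultaneous untreated controls; Student's t test.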

Data set [7] has as its system Rattus norvegicus. Briefly: Hypolipidemic activity in Wistar rat assessed as reduction in plasma triglyceride level at 179 umol/kg/day administered through diet for 10 days. The class given is functional. The following applies: 240 h. In short, it runs like this: (§4)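 Young male Wistar rats (initial weight 170-190 g), groups of six, fed compound mixed into Purina Lab Chow ad libitum for 4 or 10 days; daily dose calculated from food consumption and body weight. Bled by cardiac puncture; plasma cholesterol and triglycerides by automated procedures; percent reduction versus simultaneous untreated controls, Student's t test.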

Data set [8] has as its system Rattus norvegicus. The experiment in a line: Hypolipidemic activity in Wistar rat assessed as reduction in plasma cholesterol level at 85 umol/kg/day administered through diet for 10 days. The class given is functional. To be noted: 240 h. In short, it runs like this:
as §4

The subject of data set [9] is Rattus norvegicus. The experiment in a line: Hypolipidemic activity in Wistar rat assessed as reduction in plasma triglyceride level at 85 umol/kg/day administered through diet for 10 days. The class given is functional. The following applies: 240 h.
Data set [10] relates to Rattus norvegicus. Briefly: Increase in liver weight in Wistar rat at 179 umol/kg/day administered through diet for 10 days. The class given is ADME, organism-based. The following applies: in vivo, po, 240 h.
Data set [11] has as its system Rattus norvegicus. The experiment in a line: Increase in cholesterol level in Wistar rat liver at 402 umol/kg/day administered through diet for 10 days. The class given is ADME, organism-based. To be noted: in vivo, po, 240 h.
The subject of data set [12] is Rattus norvegicus. The experiment in a line: Increase in cholesterol level in Wistar rat liver at 85 umol/kg/day administered through diet for 10 days. The following applies: in vivo, po, 240 h. The class given is ADME, organism-based.
Data set [13] relates to Rattus norvegicus. The experiment in a line: Hypolipidemic activity in Wistar rat assessed as reduction in plasma cholesterol level at 402 umol/kg/day administered through diet for 10 days. The class given is functional. To be noted: 240 h. In short, it runs like this:
as §2

Data set [14] concerns Rattus norvegicus. Briefly: Increase in cholesterol level in Wistar rat liver at 179 umol/kg/day administered through diet for 10 days. To be noted: in vivo, po, 240 h. The class given is ADME, organism-based. A digest of the protocol: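 Male Wistar rats (170-190 g), six per group, given compound by admixture to lab chow ad libitum for 4 or 10 days, dose derived from food intake. Liver cholesterol determined by automated procedure, expressed as mg/g wet tissue, compared with an untreated control group by Student's t test.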

Data set [15] relates to Rattus norvegicus. Briefly: Hypolipidemic activity in Wistar rat assessed as reduction in plasma cholesterol level at 179 umol/kg/day administered through diet for 10 days. The class given is functional. The following applies: 240 h. In short, it runs like this: as §2
Data set [16] relates to Rattus norvegicus. The experiment in a line: Increase in liver weight in Wistar rat at 85 umol/kg/day administered through diet for 10 days. The class given is ADME, organism-based. The following applies: in vivo, po, 240 h.
Data set [17] relates to Rattus norvegicus. Briefly: Increase in liver weight in Wistar rat at 402 umol/kg/day administered through diet for 10 days. The class given is ADME, organism-based. The following applies: in vivo, po, 240 h.
Data set [18] relates to Rattus norvegicus. The experiment in a line: Hypolipidemic activity in Wistar rat assessed as reduction in plasma triglyceride level at 402 umol/kg/day administered through diet for 10 days. The class given is functional. To be noted: 240 h.
Data set [19] has as its system Rattus norvegicus. Briefly: Increase in liver weight in Wistar rat at 428 umol/kg/day administered through diet for 4 days. The class given is ADME, organism-based. To be noted: in vivo, po, 96 h.
Data set [20] concerns Rattus norvegicus. The experiment in a line: Hypolipidemic activity in Wistar rat assessed as reduction in plasma cholesterol level at 369 umol/kg/day administered through diet for 4 days. The following applies: 96 h. The class given is functional. In short, it runs like this: as §2
In data set [21] the test system is Rattus norvegicus. The experiment in a line: Hypolipidemic activity in Wistar rat assessed as reduction in plasma triglyceride level at 369 umol/kg/day administered through diet for 4 days. The class given is functional. To be noted: 96 h. In short, it runs like this:
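Young male Wistar rats, 170-190 g at start, six per group, given compound mixed into Purina Lab Chow, fed ad libitum for 4 or 10 days. Daily dose calculated from food consumption and body weight. Rats bled by cardiac puncture at end of treatment. Plasma triglycerides determined by automated procedure. Expressed as percent reduction versus a concurrent untreated control group, Student's t test.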

Data set [22] has as its system Rattus norvegicus. Briefly: Increase in liver weight in Wistar rat at 369 umol/kg/day administered through diet for 4 days. The class given is ADME, organism-based. To be noted: in vivo, po, 96 h.
Data set [23] relates to Rattus norvegicus. The experiment in a line: Hypolipidemic activity in Wistar rat assessed as reduction in plasma triglyceride level at 332 umol/kg/day administered through diet for 4 days. The class given is functional. The following applies: 96 h. In short, it runs like this: as §3
The subject of data set [24] is Rattus norvegicus. The experiment in a line: Increase in liver weight in Wistar rat at 332 umol/kg/day administered through diet for 4 days. To be noted: in vivo, po, 96 h. The class given is ADME, organism-based.
Data set [25] concerns Rattus norvegicus. The experiment in a line: Hypolipidemic activity in Wistar rat assessed as reduction in plasma cholesterol level at 332 umol/kg/day administered through diet for 4 days. The class given is functional. To be noted: 96 h. In short, it runs like this:
as §2

Data set [26] deals with Rattus norvegicus. The experiment in a line: Hypolipidemic activity in Wistar rat assessed as reduction in plasma triglyceride level at 463 umol/kg/day administered through diet for 4 days. The class given is functional. To be noted: 96 h.
Data set [27] relates to Rattus norvegicus. Briefly: Hypolipidemic activity in Wistar rat assessed as reduction in plasma cholesterol level at 463 umol/kg/day administered through diet for 4 days. The class given is functional. To be noted: 96 h. In short, it runs like this: as §1
The test system of data set [28] is Rattus norvegicus. Briefly: Increase in liver weight in Wistar rat at 463 umol/kg/day administered through diet for 4 days. The class given is ADME, organism-based. The following applies: in vivo, po, 96 h.

SMILES strings stand for the structures.

One may read the inhibition in vivo as the relative decrease from the control value, in per cent.

Consider `CCCCCCCCCCCCCCOc1ccc(C(=O)OC)c(OC)c1`, for which the inhibition in vivo at 417 µmol/kg came out at 7% in [1] and 0% in data set [2]. In data set [3], this compound showed an Activity of 0%.
On to `CCCCCCCCCCCCCCOc1ccc(C(=O)O)c(OCCCCCCCCCCCCCC)c1`, for which the inhibition in vivo at 291 µmol/kg in data set [4] and in data set [6] was 0% each time. The compound further showed an Activity in data set [5] of 7%.
Turning to `CCCCCCCCCCCCCCOc1ccc(C(=O)CC(=O)OC)cc1`, the inhibition in vivo at 179 µmol/kg in [7] was 54%; in [15], 27%. Also, the inhibition in vivo at 85 µmol/kg in [8] was 9%; in data set [9], 44%. The Activity in [10] stood at 3%; in data set [11], 9%; in data set [12], 0%; in data set [14], 4%; in data set [16], 0%; in [17] it was 7%. Besides, the inhibition in vivo at 402 µmol/kg in data set [13] turned out to be 40%; in data set [18], 75%.
For `CCCCCCCCCCCCCCSc1ccc(C(=O)O)cc1`, the Activity in [19] worked out at 6%.
As to `CCCCCCCCCCCCCCOc1ccc(C(=O)C(Cl)(Cl)Cl)o1`, the results for the inhibition in vivo at 369 µmol/kg in [20] and in data set [21] were 9% and 33%, respectively. Further, the Activity in [22] is on record as 6%.
Regarding `CCCCCCCCCCCCCCOc1cc(C(=O)OC)cc(C(=O)OC)c1`, the values for the inhibition in vivo at 332 µmol/kg in data set [23] and in [25] were 39% and 5%, respectively. For the same compound, the Activity in [24] is 0%.
Take `CCCCCCCCCCCCCCSc1ccc(C(=O)O)s1`: the inhibition in vivo at 463 µmol/kg came to 61% in data set [26] and 15% in [27]. Also, the Activity in data set [28] is 4%.
